{
  "source": "ChEMBL document CHEMBL2380254",
  "about": "“Optimization of tocotrienols as antiproliferative and antimigratory leads” (Eur J Med Chem, 2013)",
  "format_in_all_cases": "functional",
  "key": {"DU-145": {"tested_on": "DU-145", "assay": "Growth inhibition of human DU145 cells after 48 hrs by sulforhodamine B assay", "conditions": "DU-145, 48 h", "procedure,_shortened": "(§1)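 NCI-60 screen: cells in RPMI 1640 with 5% FBS and 2 mM glutamine, 5000–40,000 cells/well, preincubated 24 h. Five concentrations (10-fold dilutions; 100 to 0.001 µM) applied for 48 h at 37 °C. TCA fixation, SRB stain, absorbance at 515 nm. Time-zero plates included; GI50 where 100×(T−T0)/(C−T0)=50.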"}, "KM12": {"tested_on": "KM12", "assay": "Growth inhibition of human KM12 cells after 48 hrs by sulforhodamine B assay", "conditions": "KM12, 48 h", "procedure,_shortened": "as §1"}, "NCI-H226 [1]": {"tested_on": "NCI-H226", "assay": "Growth inhibition of human NCI-H226 cells after 48 hrs by sulforhodamine B assay", "conditions": "NCI-H226, 48 h", "procedure,_shortened": "(§2)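 NCI-60 panel cells grown in RPMI 1640 with 5% FBS and 2 mM L-glutamine, seeded at 5000–40,000 cells/well and preincubated 24 h. Five 10-fold dilutions (0.001–100 µM) from DMSO stocks were added for 48 h at 37 °C. Adherent cells were fixed with cold TCA (10% final) for 60 min at 4 °C, stained with 0.4% SRB, and read at 515 nm. GI50 was set where 100×(T−T0)/(C−T0)=50.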"}, "RXF 393": {"tested_on": "RXF 393", "assay": "Growth inhibition of human RXF393 cells after 48 hrs by sulforhodamine B assay", "conditions": "RXF 393, 48 h", "procedure,_shortened": "as §2"}, "HT-29": {"tested_on": "HT-29", "assay": "Growth inhibition of human HT-29 cells after 48 hrs by sulforhodamine B assay", "conditions": "HT-29, 48 h", "procedure,_shortened": "as §1"}, "RPMI-8226": {"tested_on": "RPMI-8226", "assay": "Growth inhibition of human RPMI8226 cells assessed as cell growth at 10 uM after 48 hrs by sulforhodamine B assay", "conditions": "RPMI-8226, 48 h, read-out: Activity", "procedure,_shortened": "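Single 10 µM dose applied to suspension cells in RPMI 1640 with 5% FBS and 2 mM L-glutamine for 48 h at 37 °C. Settled cells were fixed with 80% TCA (16% final), stained with SRB, and read at 515 nm. Percent growth was calculated against time-zero and untreated control optical densities.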"}, "PC-3": {"tested_on": "PC-3", "assay": "Growth inhibition of human PC3 cells after 48 hrs by sulforhodamine B assay", "conditions": "PC-3, 48 h", "procedure,_shortened": "as §2"}, "SNB-19": {"tested_on": "SNB-19", "assay": "Growth inhibition of human SNB19 cells assessed as cell growth at 10 uM after 48 hrs by sulforhodamine B assay", "conditions": "SNB-19, 48 h, read-out: Activity", "procedure,_shortened": "(§3)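 Single-dose NCI-60 test at 10 µM. Cells were grown in RPMI 1640 with 5% FBS and 2 mM L-glutamine, preincubated 24 h, with T0 plates TCA-fixed. Exposure was 48 h at 37 °C, 5% CO2. Cells were fixed with cold TCA (final 10%, 4 °C, 60 min), stained with SRB and read at 515 nm. Percent growth was taken relative to T0 and untreated control; negative values denote cell kill.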"}, "UACC-257 [2]": {"tested_on": "UACC-257", "assay": "Growth inhibition of human UACC257 cells assessed as cell growth at 10 uM after 48 hrs by sulforhodamine B assay", "conditions": "UACC-257, 48 h, read-out: Activity", "procedure,_shortened": "as §3"}, "SK-OV-3": {"tested_on": "SK-OV-3", "assay": "Growth inhibition of human SKOV3 cells assessed as cell growth at 10 uM after 48 hrs by sulforhodamine B assay", "conditions": "SK-OV-3, 48 h, read-out: Activity", "procedure,_shortened": "as §3"}, "UACC-257 [3]": {"tested_on": "UACC-257", "assay": "Growth inhibition of human UACC257 cells after 48 hrs by sulforhodamine B assay", "conditions": "UACC-257, 48 h", "procedure,_shortened": "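NCI-60 five-dose screen. Cells were grown in RPMI 1640 with 5% FBS and 2 mM L-glutamine, plated at 5000–40,000 cells/well and incubated 24 h before dosing, with T0 plates TCA-fixed. DMSO stocks were diluted to doses of […] and exposed 48 h at 37 °C, 5% CO2. Cells were fixed with cold TCA (final 10%, 60 min, 4 °C), stained with 0.4% SRB in 1% acetic acid for 10 min, solubilized in 10 mM trizma base and read at 515 nm. GI50 is where 100×(T−T0)/(C−T0)=50.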"}, "[4]": {"assay": "Growth inhibition of human HCC2998 cells assessed as cell growth at 10 uM after 48 hrs by sulforhodamine B assay", "conditions": "HCC 2998, 48 h, read-out: Activity", "procedure,_shortened": "(§4)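 NCI-60 single-dose screen at 10 µM: cells in RPMI 1640 with 5% FBS, preincubated 24 h, then exposed 48 h at 37 °C. TCA fixation (16% final for suspension cells), SRB staining, absorbance 515 nm. Percent growth relative to time-zero and untreated control plates; negative values indicate cell kill.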"}, "CCRF-CEM": {"tested_on": "CCRF-CEM", "assay": "Growth inhibition of human CCRF-CEM cells after 48 hrs by sulforhodamine B assay", "procedure,_shortened": "as §1"}, "HCT-15": {"tested_on": "HCT-15", "assay": "Growth inhibition of human HCT15 cells assessed as cell growth at 10 uM after 48 hrs by sulforhodamine B assay", "conditions": "HCT-15, 48 h, read-out: Activity", "procedure,_shortened": "as §4"}, "HOP-62": {"tested_on": "HOP-62", "assay": "Growth inhibition of human HOP62 cells after 48 hrs by sulforhodamine B assay", "conditions": "HOP-62, 48 h", "procedure,_shortened": "as §1"}, "HCT-116": {"tested_on": "HCT-116", "assay": "Growth inhibition of human HCT116 cells after 48 hrs by sulforhodamine B assay", "conditions": "HCT-116, 48 h", "procedure,_shortened": "as §1"}, "SK-MEL-2": {"tested_on": "SK-MEL-2", "assay": "Growth inhibition of human SK-MEL-2 cells after 48 hrs by sulforhodamine B assay", "conditions": "SK-MEL-2, 48 h", "procedure,_shortened": "as §2"}, "A549 [5]": {"tested_on": "A549", "assay": "Growth inhibition of human A549/ATCC cells after 48 hrs by sulforhodamine B assay", "conditions": "A549, 48 h", "procedure,_shortened": "as §1"}, "SR": {"tested_on": "SR", "assay": "Growth inhibition of human SR cells assessed as cell growth at 10 uM after 48 hrs by sulforhodamine B assay", "conditions": "read-out: Activity", "procedure,_shortened": "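Suspension line in RPMI 1640 with 5% FBS, single 10 µM dose for 48 h. Settled cells were fixed with TCA (final 16%), then SRB-stained and read at 515 nm. Percent growth was taken versus T0 and control; negative values denote cytotoxicity.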"}, "LOX IMVI": {"tested_on": "LOX IMVI", "assay": "Growth inhibition of human LOXIMVI cells after 48 hrs by sulforhodamine B assay", "procedure,_shortened": "as §1"}, "A549 [6]": {"tested_on": "A549", "assay": "Growth inhibition of human A549/ATCC cells assessed as cell growth at 10 uM after 48 hrs by sulforhodamine B assay", "conditions": "A549, 48 h, read-out: Activity", "procedure,_shortened": "as §4"}, "BT-549": {"tested_on": "BT-549", "assay": "Growth inhibition of human BT549 cells after 48 hrs by sulforhodamine B assay", "conditions": "BT-549, 48 h", "procedure,_shortened": "as §1"}, "NCI-H226 [7]": {"tested_on": "NCI-H226", "assay": "Growth inhibition of human NCI-H226 cells assessed as cell growth at 10 uM after 48 hrs by sulforhodamine B assay", "conditions": "NCI-H226, 48 h, read-out: Activity", "procedure,_shortened": "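Single-dose NCI-60 screen: adherent cells in RPMI 1640 with 5% FBS were exposed to 10 µM for 48 h at 37 °C after a 24 h preincubation. They were fixed in situ with cold TCA (10% final), stained with 0.4% SRB in 1% acetic acid, solubilized in 10 mM Tris base, and read at 515 nm. Percent growth was taken relative to time-zero and control plates.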"}, "SW-620": {"tested_on": "SW-620", "assay": "Growth inhibition of human SW620 cells assessed as cell growth at 10 uM after 48 hrs by sulforhodamine B assay", "conditions": "SW-620, 48 h, read-out: Activity", "procedure,_shortened": "as §3"}},
  "data": [
    {"compound": "CC(C)=CCC/C(C)=C/CC/C(C)=C/CC[C@]1(C)CCc2c3c(cc(C)c2O1)OCN(CCCCCO)C3", "values": [
      {"measurement": "GI50", "setting": "DU-145", "result": 6.28, "unit": "µM"},
      {"measurement": "GI50", "setting": "KM12", "result": 7.41, "unit": "µM"},
      {"measurement": "GI50", "setting": "NCI-H226 [1]", "result": 6.19, "unit": "µM"},
      {"measurement": "GI50", "setting": "RXF 393", "result": 1940, "unit": "nM"},
      {"measurement": "GI50", "setting": "HT-29", "result": 3.74, "unit": "µM"},
      {"measurement": "growth at 10 µM", "setting": "RPMI-8226", "result": -16.3, "unit": "%"},
      {"measurement": "GI50", "setting": "PC-3", "result": 5.71, "unit": "µM"},
      {"measurement": "growth at 10 µM", "setting": "SNB-19", "result": 82, "unit": "%"},
      {"measurement": "growth at 10 µM", "setting": "UACC-257 [2]", "result": 83.8, "unit": "%"},
      {"measurement": "growth at 10 µM", "setting": "SK-OV-3", "result": 96.9, "unit": "%"},
      {"measurement": "GI50", "setting": "UACC-257 [3]", "result": 6.97, "unit": "µM"},
      {"measurement": "growth at 10 µM", "setting": "[4]", "result": -48.5, "unit": "%"},
      {"measurement": "GI50", "setting": "CCRF-CEM", "result": 7.83, "unit": "µM"},
      {"measurement": "growth at 10 µM", "setting": "HCT-15", "result": 62.3, "unit": "%"},
      {"measurement": "GI50", "setting": "HOP-62", "result": 5.9, "unit": "µM"},
      {"measurement": "GI50", "setting": "HCT-116", "result": 5.25, "unit": "µM"},
      {"measurement": "GI50", "setting": "SK-MEL-2", "result": 7.47, "unit": "µM"},
      {"measurement": "GI50", "setting": "A549 [5]", "result": 6.19, "unit": "µM"},
      {"measurement": "growth at 10 µM", "setting": "SR", "result": -16.9, "unit": "%"},
      {"measurement": "GI50", "setting": "LOX IMVI", "result": 6.07, "unit": "µM"},
      {"measurement": "growth at 10 µM", "setting": "A549 [6]", "result": 36.1, "unit": "%"},
      {"measurement": "GI50", "setting": "BT-549", "result": 7.34, "unit": "µM"},
      {"measurement": "growth at 10 µM", "setting": "NCI-H226 [7]", "result": 98.4, "unit": "%"},
      {"measurement": "growth at 10 µM", "setting": "SW-620", "result": -83.7, "unit": "%"}
    ]}
  ]
}
